Screening data as filed in PubChem.
Only some compounds are listed: those with a hit (about 2.4% of all), similar ones and a draw of the others.
NPY Y1 blocker – NPY-Y1 receptor antagonists, primary screen, cell-based; HEK293-CNG Y1 cells, membrane potential fluorescence; NPY at EC95, then isoproterenol; Neuropeptide Y receptor type 1 (Homo sapiens), P25929; AID 1040, 2008; inhibition, % at 3.6 µM; 1% of 200,000 active;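 active means inhibition above the campaign mean inhibition of all tested compounds plus 3 SD, cut at about 20% in these data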
Target sequence (P25929 whole entry, looked up): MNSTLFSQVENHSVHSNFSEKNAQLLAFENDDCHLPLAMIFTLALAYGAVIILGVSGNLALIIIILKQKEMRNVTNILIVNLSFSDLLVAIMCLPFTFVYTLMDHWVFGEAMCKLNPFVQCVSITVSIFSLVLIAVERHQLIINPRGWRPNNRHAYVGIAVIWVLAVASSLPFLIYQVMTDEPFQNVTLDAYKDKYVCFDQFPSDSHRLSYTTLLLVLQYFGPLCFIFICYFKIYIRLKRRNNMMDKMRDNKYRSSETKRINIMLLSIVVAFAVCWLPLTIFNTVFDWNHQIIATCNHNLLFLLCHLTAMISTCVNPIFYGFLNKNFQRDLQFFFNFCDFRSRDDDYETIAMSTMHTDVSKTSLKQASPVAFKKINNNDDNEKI
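Material: HEK293 cells co-expressing NPY Y1 receptor and cyclic-nucleotide gated channel. Timing: compound incubation 1 h at room temperature, readout 45 min post-stimulation. Signal: fluorescence, membrane potential probe.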
S1P4 antag – S1P4 receptor antagonists, primary screen, cell-based; 0.26% of 220,000 active; Sphingosine 1-phosphate receptor 4 (Homo sapiens), O95977; S1P4-expressing cells, antagonist mode, reporter read-out; inhibition, % at 4.98 µM; AID 1510, 2009; in the data active means inhibition above about 29%
NPY-Y1 PAM-ag – NPY-Y1 receptor potentiators or agonists, primary screen, cell-based. NPY-Y1 expressing cells, potentiator/agonist activation. activation, % at 3.6 µM. 0.37% of 220,000 active; in the data active means activation above about 33%, passing the limit was not always enough;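 further: cells stimulated with NPY at EC10 then isoproterenol at EC100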
NPY2 pot ag – NPY-Y2 potentiators or agonists, primary screen, cell-based. Neuropeptide Y receptor type 2 (Homo sapiens), P49146. cells expressing NPY-Y2, potentiator/agonist read-out. activation, % at 3.6 µM. 0.45% of 220,000 active. AID 1359, 2008; in the data active means activation above about 27%;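 further: cells stimulated with NPY near EC25 plus isoproterenol at EC100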
NPY Y2 blocker – NPY-Y2 receptor antagonists, primary screen, cell-based. Neuropeptide Y receptor type 2 (Homo sapiens), P49146. NPY-Y2 expressing cells, antagonist mode. inhibition, % at 2.7 µM. 0.99% of 140,000 active
S1P4 agonist – S1P4 receptor agonists, primary screen, cell-based | Sphingosine 1-phosphate receptor 4 (Homo sapiens), O95977 | S1P4-expressing cell line, agonist reporter assay | 0.35% of 220,000 active | activation, % at 4.98 µM | AID 1509, 2009; in the data active means activation above about 11%
NPY1 antag conf – NPY-Y1 receptor antagonists, retest of hits, confirmation, HEK293-CNG cells, membrane potential fluorescence, triplicate; shares compounds with NPY Y1 blocker; cAMP; NPY challenge against isoproterenol-raised cAMP; inhibition, % at 3.6 µM; 21% of 1,200 active; AID 1254, 2008; in the data active means inhibition above about 20%
NPY-Y2 antag ct – NPY-Y2 receptor antagonists, selectivity check, confirmation, counter-screen for NPY-Y1 antagonist project, HEK293-CNG cells, membrane potential fluorescence, triplicate; shares compounds with NPY Y1 blocker; antagonism; cells given NPY, then isoproterenol; inhibition, % at 3.6 µM; 28% of 1,200 active
Hits are given with their value; - = inactive; . = no result shown. Unless noted, no stated cut-off is given here; in the data, active means inhibition above about 17%; inactive means the rest.

SMILES	NPY Y1 blocker	S1P4 antag	NPY-Y1 PAM-ag	NPY2 pot ag	NPY Y2 blocker	S1P4 agonist	NPY1 antag conf	NPY-Y2 antag ct
O=C(CSc1nc2ccccc2s1)NCCOc1ccccc1	-	-	-	-	-	-	.	.
COC(=O)c1cc(C(=O)OC)[nH]n1	-	-	-	-	.	-	.	.
COc1ccc(CNCC(=O)Nc2cccc(S(N)(=O)=O)c2)cc1	-	-	-	-	.	-	.	.
Cc1ccc(C)c(N2CCN(C(=O)C(Cc3ccccc3)n3cccc3)CC2)c1 (centres undefined)	24.9	-	-	-	-	-	-	-
COc1ccc(/C=C/C(=O)NC(C)CCc2ccccc2)cc1OC (centres undefined)	-	-	-	-	.	-	.	.
Cc1onc(-c2ccccc2)c1NC(=O)Nc1c(-c2ccccc2)noc1C	30.5	-	-	-	.	-	-	-
COc1cccc(-n2nnnc2SCC(=O)Nc2ccc(C(C)=O)cc2)c1	-	-	-	-	-	-	.	.
Cc1cc2oc(C(=O)NCc3ccc4c(c3)OCO4)c(C)c2cc1C	28	-	-	-	-	-	23	18
CN1CCc2c(sc3c2C(=O)NC(c2cccs2)N3)C1 (centres undefined)	-	-	-	-	-	-	.	.
Cc1ccc2cc3cc(C(=O)NCCCN4CCc5ccccc5C4)oc3nc2c1	21.0	-	-	-	-	-	-	-
OCCC1CN(Cc2cccnc2)CCN1CCc1ccccc1 (centres undefined)	-	-	-	-	.	-	.	.
COc1cccc(NC(=O)NC(C)C2CC3CCC2C3)c1 (centres undefined)	23.5	-	-	-	.	-	-	34.3
CCC(C)Sc1nc2c(c(=O)[nH]1)C(c1cccs1)C1=C(CCCC1=O)N2 (centres undefined)	22.5	-	-	-	.	-	-	-
CC(C)C[C@H](N)c1nnc(S(=O)(=O)Cc2cccc(F)c2)o1	-	-	-	-	-	-	.	.
COc1ccc(/C(C)=C2\SC(=S)N(CCC(=O)O)C2=O)cc1	23.0	-	-	-	-	-	-	-
CCCCCCCCCn1c2c(c(=N)c3c1CCC3)CCCC2	58	-	-	-	.	-	102	79
C=CCOc1ccccc1CN1CCC(CO)(CCOc2ccccc2)CC1	27.0	-	-	-	.	-	-	-
N=c1c2c3c(sc2nc2n1CCCCC2)CCCCC3	20	-	-	-	-	-	-	-
COc1cc([N+](=O)[O-])cc2sc(NC(=O)C3CC3)nc12	-	-	-	-	.	-	.	.
CCOc1ccccc1CN1CCN(Cc2cccc3nonc23)CC1CCO (centres undefined)	29	-	-	-	.	-	-	-
CCN(CC)CC(=O)Nc1sc2c(c1C(=O)c1ccccc1OC)CCC2	23	-	-	-	.	-	-	-
CC(C)(C)Nc1nc(N2CCCC2)nc(N2CCCC2)n1	-	-	-	-	-	-	.	.
CO/N=C(\c1nonc1N)N1CCN(c2ccc(Cl)cc2[N+](=O)[O-])CC1	24.1	-	-	-	-	-	-	-
O=C(CCCOc1ccc(Cl)cc1Cl)N/N=C/c1ccccc1	-	-	-	-	-	-	.	.
COc1ccccc1C(=O)c1cc2ccc(O)cc2oc1=O	-	-	-	-	.	-	.	.
COc1ccc2oc(=O)c(C(=O)NCc3ccco3)cc2c1	-	-	-	-	.	-	.	.
